Data from ChEMBL document CHEMBL1136753, “Optimization of 2-phenylaminoimidazo[4,5-h]isoquinolin-9-ones: orally active inhibitors of lck kinase” (J Med Chem, 2003).

Legend:
[1] = target: Tyrosine-protein kinase Lck (Homo sapiens, UniProt P06239); test: Inhibition of p56 Lck tyrosine kinase
Jurkat = test: Inhibition of Calcium release in jurkat cells; type: functional, cell-based; conditions: Homo sapiens
Outline: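 Jurkat cells loaded with Fluo-3, washed in HBSS with 1 mM CaCl₂, 1 mM MgCl₂, 10 mM HEPES, 2 mM probenecid, 1% FBS, pH 7.4. Final 3 × 10⁵ cells/mL. Compound added for 15 min at room temperature, then anti-CD3 (clone X35, final 0.25 µg/mL). FLIPR fluorescence followed for 13 min. Peak minus baseline plotted against concentration gives EC₅₀. Mean of two or more experiments in duplicate ± SD.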

Homo sapiens = species: Homo sapiens; test: Inhibition of IL-2 production in human whole blood; type: functional
tissue or blood = type: functional, tissue-based; conditions: Homo sapiens
[2] = target: Ribosomal protein S6 kinase alpha-5 (Homo sapiens, UniProt O75582); test: Inhibition of MSK-1 kinase
Outline: (§1)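 Run externally by the Dundee consortium kinase panel with 100 µM ATP. IC50 values in µM.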

[3] = target: 3-phosphoinositide-dependent protein kinase 1 (Homo sapiens, UniProt O15530); test: Inhibition of Phospho-inositide dependent kinase 1 (PDK1)
Outline: (§2)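 Serine/threonine kinase panel run through the Dundee consortium with ATP at 100 µM. IC₅₀ values are reported.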

[4] = target: Inhibitor of nuclear factor kappa-B kinase subunit alpha (Homo sapiens, UniProt O15111); test: Inhibition of IKK alpha kinase; outline: as §2
[5] = target: Serine/threonine-protein kinase Chk1 (Homo sapiens, UniProt O14757); test: Inhibition of Serine/threonine-protein kinase Chk1; outline: as §1
[6] = target: Vascular endothelial growth factor receptor (Homo sapiens, UniProt P17948+P35916+P35968); test: Inhibition of Vascular endothelial growth factor receptor; type: protein assay
Outline: (§3)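 DELFIA tyrosine kinase assay on neutravidin-coated plates. Substrate is biotinylated poly-Glu₄-Tyr₁, with ATP at or below Km. Compounds are tested in 10-point dose response. After 45 min at room temperature, Eu-labelled anti-phosphotyrosine is added and time-resolved fluorescence is read (ex 360/em 620 nm). IC₅₀ is the mean of ≥2 determinations in duplicate.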

[7] = target: Inhibitor of nuclear factor kappa-B kinase subunit beta (Homo sapiens, UniProt O14920); test: Inhibition of IKK beta kinase; outline: as §2
[8] = target: Tyrosine-protein kinase ZAP-70 (Homo sapiens, UniProt P43403); test: Inhibition of Zeta-chain (TCR) associated protein kinase 70 kDa (ZAP-70)
Outline: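 Kinase-panel IC50 with ATP at or below the Km of each listed kinase. Each value is the mean of two or more separate determinations, each in duplicate.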

[9] = target: Glycogen synthase kinase-3 beta (Homo sapiens, UniProt P49841); test: Inhibition of Glycogen synthase kinase-3 beta; outline: as §2
[10] = target: Proto-oncogene tyrosine-protein kinase Src (Homo sapiens, UniProt P12931); test: Inhibition of Src protein tyrosine kinase; outline: as §3
[11] = target: Cyclin-dependent kinase 2 (Homo sapiens, UniProt P24941); test: Inhibition of Cyclin-dependent kinase 2; outline: as §2
[12] = target: AMP-activated protein kinase, AMPK; test: Inhibition of AMP-activated Protein Kinase; type: protein-complex assay; outline: as §2
[13] = Inhibition of PHK phosphorylase kinase
[14] = target: Tyrosine-protein kinase ITK/TSK (Homo sapiens, UniProt Q08881); test: Inhibition of IL-2-inducible T-cell kinase (Itk kinase) was measured using DELFIA (dissociation enhanced lanthanide fluoroimmunoassay); outline: as §3
[15] = target: Tyrosine-protein kinase Lyn (Homo sapiens, UniProt P07948); test: Inhibition of Protein tyrosine kinase Lyn; outline: as §3
[16] = target: Tyrosine-protein kinase CSK (Homo sapiens) (UniProt P41240); test: Inhibition of Csk tyrosine kinase; conditions: concentration not given here
Outline: (§4)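 DELFIA tyrosine kinase assay: enzyme at 0.8 nM final, biotin-poly-Glu₄-Tyr₁ substrate, 1 µM final ATP. Ten-point dilutions from 1 µg/mL final, 45 min at room temperature. Phosphotyrosine read by Eu-anti-phosphotyrosine time-resolved fluorescence. IC₅₀ is the mean of two or more determinations in duplicate.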

Casein kinase II = Casein kinase II (Homo sapiens, UniProt P19784+P67870+P68400); test: Inhibition of Casein kinase II; type: protein-complex assay; outline: as §2
[17] = target: Cyclin-dependent kinase 4 (Homo sapiens, UniProt P11802); test: Inhibition of Cyclin-dependent kinase 4; outline: as §2
[18] = target: Receptor tyrosine-protein kinase erbB-2 (Homo sapiens, UniProt P04626); test: Inhibition of Protein kinase HER-2; outline: as §3
[19] = target: MAP kinase-activated protein kinase 2 (Homo sapiens, UniProt P49137); test: Inhibition of MAP kinase-activated protein kinase 1b/MAP kinase-activated protein kinase 2; outline: as §2
[20] = target: Hepatocyte growth factor receptor (Homo sapiens, UniProt P08581); test: Inhibition of Hepatocyte growth factor receptor; type: cell-based; outline: as §3
[21] = target: MAP kinase-activated protein kinase 5 (Homo sapiens, UniProt Q8IW41); test: Inhibition of Protein kinase PRAK; outline: as §1
[22] = target: Serine/threonine-protein kinase Sgk1 (Homo sapiens, UniProt O00141); test: Inhibition of Serum/glucocorticoid regulated kinase; outline: as §2
[23] = target: RAC-alpha serine/threonine-protein kinase (Homo sapiens, UniProt P31749); test: Inhibition of Protein kinase B alpha; outline: as §2
Insulin receptor = Insulin receptor (Homo sapiens, UniProt P06213); test: Inhibition of Insulin receptor; outline: as §3
[24] = Inhibition of Insulin-like growth factor receptor; outline: as §4
[25] = Inhibition of Platelet-derived growth factor receptor; outline: as §4
[26] = target: Ribosomal protein S6 kinase (P70S6K) (Homo sapiens, UniProt P23443+Q9UBS0); test: Inhibition of Ribosomal protein S6 kinase (P70S6K kinase); type: protein-complex assay; outline: as §2
Protein kinase C (PKC) = test: Inhibition of Protein kinase C; type: protein assay; outline: as §2
[27] = target: cAMP-dependent protein kinase (PKA) (Homo sapiens, UniProt P22694+P17612+P22612); test: Inhibition of Protein kinase A (PKA); type: protein assay; outline: as §2
[28] = target: Mitogen-activated protein kinase; ERK1/ERK2 (Homo sapiens, UniProt P27361+P28482); test: Inhibition of Mitogen-activated protein kinase; type: protein assay; outline: as §2
[29] = target: Rho-associated protein kinase 2 (Homo sapiens, UniProt O75116); test: Inhibition of Protein kinase ROCK2; outline: as §2
[30] = Inhibition of Calcium/calmodulin-dependent protein kinase
[31] = target: Tyrosine-protein kinase SYK (Homo sapiens, UniProt P43405); test: Inhibition of Syk protein tyrosine kinase; outline: as §3
[32] = target: c-Jun N-terminal kinase, JNK (Homo sapiens, UniProt P45983+P53779+P45984); test: Inhibition of c-Jun N-terminal kinase; type: protein assay; outline: as §2

Tyrosine-protein kinase Lck, sequence (P06239 whole entry): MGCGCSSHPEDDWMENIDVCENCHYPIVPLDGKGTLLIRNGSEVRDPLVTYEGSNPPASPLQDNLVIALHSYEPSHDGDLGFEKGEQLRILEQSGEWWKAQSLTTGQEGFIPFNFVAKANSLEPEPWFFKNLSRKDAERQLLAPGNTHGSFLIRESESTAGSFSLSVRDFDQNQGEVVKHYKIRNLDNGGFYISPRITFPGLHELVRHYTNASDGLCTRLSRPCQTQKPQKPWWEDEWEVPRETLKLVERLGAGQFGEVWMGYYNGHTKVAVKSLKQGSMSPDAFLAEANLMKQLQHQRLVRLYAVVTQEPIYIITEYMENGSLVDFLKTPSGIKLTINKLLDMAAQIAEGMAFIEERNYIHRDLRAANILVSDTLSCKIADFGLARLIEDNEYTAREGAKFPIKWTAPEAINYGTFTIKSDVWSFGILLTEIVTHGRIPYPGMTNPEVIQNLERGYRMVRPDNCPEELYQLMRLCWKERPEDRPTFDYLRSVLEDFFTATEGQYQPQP
Glycogen synthase kinase-3 beta, sequence (P49841 whole entry): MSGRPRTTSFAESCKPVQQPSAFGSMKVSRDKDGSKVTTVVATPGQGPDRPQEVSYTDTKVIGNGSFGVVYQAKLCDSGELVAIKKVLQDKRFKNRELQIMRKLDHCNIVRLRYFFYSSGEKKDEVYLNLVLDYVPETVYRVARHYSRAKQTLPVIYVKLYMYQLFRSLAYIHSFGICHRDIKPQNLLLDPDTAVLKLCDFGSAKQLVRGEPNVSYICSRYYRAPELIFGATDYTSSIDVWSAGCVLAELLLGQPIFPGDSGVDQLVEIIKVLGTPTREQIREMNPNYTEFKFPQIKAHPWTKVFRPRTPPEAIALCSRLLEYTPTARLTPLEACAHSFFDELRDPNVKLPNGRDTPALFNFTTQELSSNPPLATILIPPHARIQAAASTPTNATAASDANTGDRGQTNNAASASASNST
Insulin receptor, sequence (P06213 28-758 limits assumed): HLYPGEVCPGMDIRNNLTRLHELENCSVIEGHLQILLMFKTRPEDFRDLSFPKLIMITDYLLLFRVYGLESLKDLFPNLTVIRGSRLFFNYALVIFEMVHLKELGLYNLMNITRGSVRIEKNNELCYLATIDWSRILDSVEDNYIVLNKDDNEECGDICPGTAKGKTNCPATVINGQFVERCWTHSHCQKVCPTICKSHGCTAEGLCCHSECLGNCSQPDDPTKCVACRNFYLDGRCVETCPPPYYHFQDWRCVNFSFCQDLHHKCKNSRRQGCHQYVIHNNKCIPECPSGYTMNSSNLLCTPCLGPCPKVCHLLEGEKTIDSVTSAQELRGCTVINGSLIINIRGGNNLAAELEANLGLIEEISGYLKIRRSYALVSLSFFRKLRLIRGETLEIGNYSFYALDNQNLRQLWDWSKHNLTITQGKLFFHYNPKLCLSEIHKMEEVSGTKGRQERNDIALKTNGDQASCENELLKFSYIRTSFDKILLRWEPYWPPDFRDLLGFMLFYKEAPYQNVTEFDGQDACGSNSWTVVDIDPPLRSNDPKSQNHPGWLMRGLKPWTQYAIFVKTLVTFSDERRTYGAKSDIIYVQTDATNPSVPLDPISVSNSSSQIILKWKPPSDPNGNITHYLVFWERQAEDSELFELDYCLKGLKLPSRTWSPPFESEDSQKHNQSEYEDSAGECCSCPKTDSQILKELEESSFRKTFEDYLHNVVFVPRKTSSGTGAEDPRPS
Insulin receptor, sequence (P06213 763-1382 limits assumed): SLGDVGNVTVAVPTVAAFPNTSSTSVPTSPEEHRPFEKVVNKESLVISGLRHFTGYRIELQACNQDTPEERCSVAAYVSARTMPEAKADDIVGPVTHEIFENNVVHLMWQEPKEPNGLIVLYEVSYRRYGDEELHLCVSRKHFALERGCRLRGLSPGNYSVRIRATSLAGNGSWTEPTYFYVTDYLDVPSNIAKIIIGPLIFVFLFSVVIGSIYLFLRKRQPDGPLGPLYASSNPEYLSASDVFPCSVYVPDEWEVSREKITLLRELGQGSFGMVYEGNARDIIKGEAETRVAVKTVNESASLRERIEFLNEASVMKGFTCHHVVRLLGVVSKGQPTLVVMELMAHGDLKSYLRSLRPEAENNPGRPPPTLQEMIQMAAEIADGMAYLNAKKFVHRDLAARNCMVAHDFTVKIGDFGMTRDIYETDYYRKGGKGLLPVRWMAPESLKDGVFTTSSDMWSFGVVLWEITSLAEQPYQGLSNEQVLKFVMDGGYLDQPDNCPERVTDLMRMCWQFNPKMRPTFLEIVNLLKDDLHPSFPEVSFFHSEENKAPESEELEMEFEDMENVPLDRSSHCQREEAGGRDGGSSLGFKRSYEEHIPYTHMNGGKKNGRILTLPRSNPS
Inhibitor of nuclear factor kappa-B kinase subunit alpha, sequence (O15111 whole entry): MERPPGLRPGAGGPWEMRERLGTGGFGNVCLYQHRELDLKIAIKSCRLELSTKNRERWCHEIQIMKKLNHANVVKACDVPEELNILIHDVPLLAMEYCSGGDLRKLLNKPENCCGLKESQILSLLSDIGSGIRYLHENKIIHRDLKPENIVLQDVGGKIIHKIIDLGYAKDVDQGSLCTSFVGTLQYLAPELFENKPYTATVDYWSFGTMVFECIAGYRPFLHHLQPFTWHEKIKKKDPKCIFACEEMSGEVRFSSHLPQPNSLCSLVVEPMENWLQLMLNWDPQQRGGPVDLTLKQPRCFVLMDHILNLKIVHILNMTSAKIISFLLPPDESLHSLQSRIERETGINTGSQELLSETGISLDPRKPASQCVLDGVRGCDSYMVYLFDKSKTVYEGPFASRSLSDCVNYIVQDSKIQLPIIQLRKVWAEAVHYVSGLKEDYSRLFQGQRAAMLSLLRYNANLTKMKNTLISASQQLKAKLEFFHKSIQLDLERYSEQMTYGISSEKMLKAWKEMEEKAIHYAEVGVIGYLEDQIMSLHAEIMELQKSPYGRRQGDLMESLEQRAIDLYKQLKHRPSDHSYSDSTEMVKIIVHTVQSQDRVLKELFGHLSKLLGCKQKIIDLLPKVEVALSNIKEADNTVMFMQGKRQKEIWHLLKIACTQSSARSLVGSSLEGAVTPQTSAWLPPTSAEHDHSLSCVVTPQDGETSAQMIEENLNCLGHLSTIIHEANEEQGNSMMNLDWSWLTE
Casein kinase II, sequence (P67870 whole entry): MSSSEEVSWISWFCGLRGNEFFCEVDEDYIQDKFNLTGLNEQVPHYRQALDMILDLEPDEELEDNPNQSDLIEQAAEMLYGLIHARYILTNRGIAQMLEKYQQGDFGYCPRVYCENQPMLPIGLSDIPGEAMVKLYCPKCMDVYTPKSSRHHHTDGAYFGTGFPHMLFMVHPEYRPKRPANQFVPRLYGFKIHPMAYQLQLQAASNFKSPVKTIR
Casein kinase II, sequence (P68400 whole entry): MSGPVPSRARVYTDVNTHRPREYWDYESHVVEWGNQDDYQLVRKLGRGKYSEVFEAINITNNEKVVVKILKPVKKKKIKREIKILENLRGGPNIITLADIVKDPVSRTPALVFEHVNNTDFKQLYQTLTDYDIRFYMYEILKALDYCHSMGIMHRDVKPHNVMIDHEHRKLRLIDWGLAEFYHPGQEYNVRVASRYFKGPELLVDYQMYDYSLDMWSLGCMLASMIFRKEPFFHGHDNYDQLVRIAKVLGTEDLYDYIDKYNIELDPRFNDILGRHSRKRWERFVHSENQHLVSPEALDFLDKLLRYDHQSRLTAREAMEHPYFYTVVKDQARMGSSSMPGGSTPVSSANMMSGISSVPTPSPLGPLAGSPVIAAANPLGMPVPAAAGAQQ
Casein kinase II, sequence (P19784 whole entry): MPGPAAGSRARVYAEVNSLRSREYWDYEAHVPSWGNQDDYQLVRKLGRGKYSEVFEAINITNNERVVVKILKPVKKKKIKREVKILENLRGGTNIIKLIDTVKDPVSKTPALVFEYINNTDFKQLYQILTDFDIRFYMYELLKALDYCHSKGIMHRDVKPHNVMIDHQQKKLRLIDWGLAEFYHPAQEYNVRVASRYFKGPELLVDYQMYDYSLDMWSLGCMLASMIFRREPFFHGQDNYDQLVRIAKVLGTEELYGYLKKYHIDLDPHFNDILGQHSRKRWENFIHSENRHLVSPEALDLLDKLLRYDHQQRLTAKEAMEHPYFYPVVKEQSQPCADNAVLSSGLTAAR
Proto-oncogene tyrosine-protein kinase Src, sequence (P12931 2-536 limits assumed): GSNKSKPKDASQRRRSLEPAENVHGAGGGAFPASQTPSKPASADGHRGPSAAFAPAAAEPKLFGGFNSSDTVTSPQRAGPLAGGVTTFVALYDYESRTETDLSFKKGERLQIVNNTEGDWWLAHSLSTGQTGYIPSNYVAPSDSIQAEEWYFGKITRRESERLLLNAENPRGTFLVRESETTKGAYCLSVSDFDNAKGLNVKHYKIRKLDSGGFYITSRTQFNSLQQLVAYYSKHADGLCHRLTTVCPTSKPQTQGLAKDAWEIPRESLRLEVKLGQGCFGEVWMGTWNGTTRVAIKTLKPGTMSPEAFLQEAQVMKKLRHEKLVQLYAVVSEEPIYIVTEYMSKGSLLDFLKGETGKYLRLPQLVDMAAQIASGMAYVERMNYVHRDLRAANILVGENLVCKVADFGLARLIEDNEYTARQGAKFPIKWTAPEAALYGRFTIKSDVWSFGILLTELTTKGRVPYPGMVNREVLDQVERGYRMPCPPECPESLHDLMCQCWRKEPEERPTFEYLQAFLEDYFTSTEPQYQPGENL
Tyrosine-protein kinase CSK (Homo sapiens), sequence (P41240 2-450 limits assumed): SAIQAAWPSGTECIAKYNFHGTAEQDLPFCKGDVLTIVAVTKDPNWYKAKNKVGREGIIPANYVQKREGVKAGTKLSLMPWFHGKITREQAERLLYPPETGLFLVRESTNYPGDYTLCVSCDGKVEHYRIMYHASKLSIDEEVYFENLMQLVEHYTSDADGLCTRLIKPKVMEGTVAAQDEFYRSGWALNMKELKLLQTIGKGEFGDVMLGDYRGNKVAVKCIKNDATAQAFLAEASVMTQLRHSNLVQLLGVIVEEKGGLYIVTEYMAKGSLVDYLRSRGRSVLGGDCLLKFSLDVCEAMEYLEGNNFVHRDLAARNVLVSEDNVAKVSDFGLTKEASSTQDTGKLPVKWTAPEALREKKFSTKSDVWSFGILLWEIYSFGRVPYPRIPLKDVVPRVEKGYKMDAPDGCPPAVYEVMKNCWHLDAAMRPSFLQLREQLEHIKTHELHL

## C=CC(O)c1nc(O)c2c(ccc3nc(Nc4c(Cl)cccc4Cl)n(C)c32)c1C (stereo not given)
[1]
  IC50: 570 nM
Jurkat
  EC50: 1300 nM

## Cc1c(/C=C/CO)nc(O)c2c1ccc1nc(Nc3c(Cl)cccc3Cl)n(C)c12
Homo sapiens
  EC50: 3000 nM
Jurkat
  EC50: 8 nM

## Cc1nc(O)c2c(ccc3nc(Nc4c(Cl)cccc4Cl)n(C)c32)c1CCCN1CCOCC1
[1]
  IC50: 110 nM
Jurkat
  EC50: 300 nM

## Cc1c(C=O)nc(O)c2c1ccc1nc(Nc3c(Cl)cccc3Cl)n(C)c12
[1]
  IC50: 170 nM
Jurkat
  EC50: 450 nM

## Cc1nc(O)c2c(ccc3c2nc(Nc2c(Cl)cccc2Cl)n3C)c1C
[1]
  IC50: > 2000 nM

## Cc1c(/C=C/CN2CCCC2)nc(O)c2c1ccc1nc(Nc3c(Cl)cccc3Cl)n(C)c12
Homo sapiens
  EC50: 300 nM
Tissue or blood
  EC50: 150 nM
Jurkat
  EC50: 5 nM

## Cc1nc(O)c2c(ccc3nc(Nc4c(Cl)cccc4Cl)n(C)c32)c1CCN1CCOCC1
[1]
  IC50: 30 nM
Jurkat
  EC50: 270 nM

## CCN(CC)C/C=C/c1nc(O)c2c(ccc3nc(Nc4c(Cl)cccc4Cl)n(C)c32)c1C
Homo sapiens
  EC50: 1800 nM
[2]
  IC50: > 1000 nM
[3]
  IC50: > 1000 nM
[4]
  IC50: 50000 nM
[5]
  IC50: > 1000 nM
[6]
  IC50: > 100000 nM
Tissue or blood
  EC50: 130 nM
[7]
  IC50: 50000 nM
[8]
  IC50: 400 nM
[9]
  IC50: > 1000 nM
[10]
  IC50: 0.2 nM
[11]
  IC50: > 1000 nM
[12]
  IC50: > 1000 nM
[13]
  IC50: > 1000 nM
Jurkat
  EC50: 7 nM
[14]
  IC50: > 10000 nM
[15]
  IC50: 2 nM
[16]
  inhibition: 87%
Casein kinase II
  IC50: > 1000 nM
[17]
  IC50: > 100000 nM
[18]
  IC50: > 10000 nM
[19]
  IC50: > 1000 nM
[20]
  IC50: > 100000 nM
[21]
  IC50: > 1000 nM
[22]
  IC50: > 1000 nM
[23]
  IC50: > 1000 nM
Insulin receptor
  IC50: > 100000 nM
[24]
  IC50: > 100000 nM
[25]
  IC50: 8 nM
[26]
  IC50: > 1000 nM
Protein kinase C (PKC)
  IC50: > 300000 nM
[27]
  IC50: > 100000 nM
[28]
  IC50: > 30000 nM
[29]
  IC50: > 1000 nM
[30]
  IC50: > 100000 nM
[31]
  IC50: > 40000 nM
[32]
  IC50: > 1000 nM

## Cc1c(/C=C/CN(C)C)nc(O)c2c1ccc1nc(Nc3c(Cl)cccc3Cl)n(C)c12
Homo sapiens
  EC50: 680 nM
Tissue or blood
  EC50: 560 nM
[1]
  IC50: 3 nM
Jurkat
  EC50: 10 nM

## Cc1c(CNCc2ccccc2)nc(O)c2c1ccc1nc(Nc3c(Cl)cccc3Cl)n(C)c12
[1]
  IC50: 2000 nM
Jurkat
  EC50: 4200 nM

## Cc1nc(O)c2c(ccc3nc(Nc4c(Cl)cccc4Cl)n(C)c32)c1CC(=O)N1CCN(C)CC1
[1]
  IC50: 440 nM
Jurkat
  EC50: 1200 nM

## CCc1nc(O)c2c(ccc3nc(Nc4c(Cl)cccc4Cl)n(C)c32)c1C
[1]
  IC50: 780 nM
Jurkat
  EC50: 80 nM

## CCNC/C=C/c1nc(O)c2c(ccc3nc(Nc4c(Cl)cccc4Cl)n(C)c32)c1C
[1]
  IC50: 2 nM
Jurkat
  EC50: 9 nM

## Cc1c(CO)nc(O)c2c1ccc1nc(Nc3c(Cl)cccc3Cl)n(C)c12
[1]
  IC50: 770 nM
Jurkat
  EC50: 240 nM

## Cc1nc(O)c2c(ccc3nc(Nc4c(Cl)cccc4Cl)n(C)c32)c1CCO
[1]
  IC50: 27 nM
Jurkat
  EC50: 90 nM

## Cc1nc(O)c2c(ccc3nc(Nc4c(Cl)cccc4Cl)n(C)c32)c1C
Homo sapiens
  EC50: 1100 nM
[1]
  IC50: 23 nM
Jurkat
  EC50: 130 nM
